# Reference: PubChem BioAssay
# A number with no mark means an inactive call. Results filed as inconclusive are left out. Active and inactive are the calls of the source.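 The calls were made as follows, unless noted: active = inhibition over a set limit, the all-compound mean plus 3 SD, in both replicate runs; inconclusive = over that limit in just one replicate run; inactive = at or under that limit in both runs.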
# Tests used:
# [1] = S. cerevisiae growth inhibition in permissive medium (OD615), pilot counter-assay for S. cerevisiae lifespan shortening project, permissive growth control (AID 705;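 active = growth inhibition above 25% in both replicates, a cutoff set 3 SD above the mean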); conditions: OD615, 24 h, at 10 µM, stronger effect = higher value
# Procedure, shortened: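 assay system = Saccharomyces cerevisiae strain carrying genetically modified DeaD replicative-lifespan system | technique = absorbance (optical density) at 615 nm | buffer or medium = permissive raffinose/galactose medium | timing = cells pre-grown 4 h, then 24 h compound exposure, 30 °C humidified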
# [2] = S. cerevisiae growth inhibition in restrictive medium, OD615, pilot screen, restrictive growth control, yeast lifespan reduction project (AID 706;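 active = growth inhibition above a set limit, 3 SD over mean compound inhibition, in both replicates, cut at about 43% in these data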;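 also: modified DeaD lifespan yeast strain shifted to restrictive glucose medium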); conditions: OD615, 48 h, at 10 µM, stronger effect = higher value
# Procedure, shortened: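 System: modified S. cerevisiae. Buffer or medium: CSMM-D glucose medium. Incubation: 4 h pre-growth plus 48 h compound exposure, 30 °C. Detection: absorbance (optical density) measured at 615 nm.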
# [3] = doxorubicin toxicity protection in MRP-1 cells – H69AR cells, CellTiter-Glo, duplicate, MRP-1 activator project, pilot screen (AID 807;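 active = viability increase at or above a cutoff of the median across tested compounds plus 3 SD, cut at about 8.5% in these data, passing the limit was not always enough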;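 also: compound pretreatment 18-22 h then 72 h combined with doxorubicin; 0% = doxorubicin alone and 100% = vehicle without doxorubicin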); conditions: H69AR viability with doxorubicin, CellTiter-Glo luminescence; at 10 µM; stronger effect = higher value
# [4] = viability of PTEN-null HCT116 cells – cell-based, HCT116 clonal line, CellTiter-Glo, pilot screen (AID 824;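 active = viability at or below 27.92% in each of two runs, the all-compound median minus 4 SD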;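 also: 0% = 20 µM Hyamine control and 100% = vehicle cell control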); conditions: HCT116 PTEN-deleted viability, 60 h, at 10 µM, stronger effect = lower value
# [5] = RAM pathway blockade in budding yeast – dse1pr::URA3 reporter, 5-FOA selection, pilot screen (AID 869);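 also: 0% = DMSO wells with no growth and 100% = 10 µM 1-NA-PP1 with full growth; RAM network block rescues cells from 5-FOA so hits raise OD615 growth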; conditions: S. cerevisiae dse1pr::URA3 5-FOA growth, OD615, 2 d; at 10 µM; stronger effect = higher value; strain carries analog-sensitive mutant Cbk1 kinase
# [6] = RAM signaling pathway blockade in yeast – S. cerevisiae, Pdr1DBD-CYC8 efflux-inhibited sensitized strain, primary screen (AID 1298;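 active = RAM network inhibition above 8.4% in each of two replicates, 3 SD over the compound average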;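 also: 0% = DMSO untreated cells without growth and 100% = 10 µM 1-NA-PP1 full growth; higher means more yeast growth rescued from 5-FOA killing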); conditions: S. cerevisiae cbk1-as DSE1-URA3 strain, 5-FOA growth OD615, 2 d; at 50 µM; stronger effect = higher value
Compound,growth inhibition [1] [%],growth inhibition [2] [%],viability increase [3] [%],viability [4],inhibition [5] [%],RAM network inhibition [6] [%]
COc1ccc(S(=O)(=O)N(CCc2ccccc2)CC(=O)N2CCOCC2)cc1,-7.4,-6.06,-4.39,96.6%,0.965,-0.36
COc1ccccc1N1CCN(CC(O)COc2ccc3c(C)cc(=O)oc3c2)CC1 (stereo not given),-3.12,-9.43,-2.57,92.3%,1.95,2.88
CCOC(=O)c1c(NC(=O)OC)sc(C(=O)N(CC)CC)c1C,-14.6,-12.4,-1.31,93%,1.47,1.79
CC(C)c1cc(=O)oc2c3c4c(cc12)CCCN4CCC3,0.175,9.32,-4.62,57.8%,1.84,3.62
COC(=O)C(CC(C)C)Oc1ccc2c(C)cc(=O)oc2c1 (stereo not given),-10.5,5.8,-2.47,92.6%,1.14,1.38
O=C(COc1ccccc1)NCCSc1ccccc1,-10.4,-5.4,-2.23,97.5%,1.55,0.83
O=C(Nc1ccc(S(=O)(=O)N2CCOCC2)cc1)C1COc2ccccc2O1 (stereo not given),-6.88,-3.29,-1.63,104%,0.055,1.34
Cc1oc(-c2ccc(Cl)cc2)nc1CN1CCC(C(=O)N2CCc3ccccc3C2)CC1,-4.91,-16.6,-8.22,11.8% (active),0.05,8.38
COc1ccc(OC)c(NC(=O)C(CC(C)C)NC(=O)C2CCCCC2)c1 (stereo not given),-5.08,11.6,-5.29,86%,1.02,3.18
O=C(Oc1ccc(Cl)cc1)N1CCCCC1,-8.34,3.42,0.94,103%,-0.1,4.56
CC(C)(Oc1ccc(Cl)cc1)C(=O)OCC(=O)N1CCCC1,-8.95,-11,-2.58,96.5%,0.455,-1.13
N#Cc1ccc(Sc2nc3ccccc3[nH]2)cc1C#N,-7.23,4.58,-5.02,89.8%,2.44,1.9
COC(=O)c1c(C)oc2cc(Br)c(OCC(=O)C(C)(C)C)cc12,-9.2,-14.9,-2.86,90.9%,1.84,3.84
c1ccc(CSc2nnc3c(n2)OC(c2ccco2)Nc2ccccc2-3)cc1 (stereo not given),-10.6,2.27,-4.19,88.8%,0.38,7.16
Cc1ccc(N2CC(C(=O)OCC(=O)C(C)(C)C)CC2=O)cc1 (stereo not given),7.84,8.49,-1.06,101%,0.56,3.64
Cc1ccc(N(CC(=O)NCc2ccco2)S(=O)(=O)c2ccccc2)cc1,-10.9,-7.57,-4.6,87.2%,1.1,1.9
COC(=O)C(C)Sc1nnc(-c2ccncc2)o1 (stereo not given),-6.28,-8.81,-0.71,99.4%,1.64,0.1
CC(=O)c1c(C(C)=O)c(C)n(-c2nc(-c3ccccc3)c(C)s2)c1C,0.235,-11,-2.37,91.4%,1.21,4.01
c1coc(CNc2c3c(nc4ncnn24)CCCC3)c1,0.96,6.76,-1.88,93.1%,-0.155,1.39
O=C1c2ccccc2C(=O)N1CSc1nnnn1-c1ccccc1,-1.45,31.4,-2.14,104%,2.01,6.61
